These results are taken from ChEMBL document CHEMBL1138454, “Synthesis and SAR of tolylamine 5-HT6 antagonists” (Bioorg Med Chem Lett, 2009).

Each structure is given as a SMILES string. The source made the active and inactive calls. No cut-off for these calls is given here.

The nature of series [1]: Half life in po dosed rat plasma. Format: ADME, organism-based. The gist of the method: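 Rat pharmacokinetics; plasma half-life derived from the PO dosing arm.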
A short description of series [2]: Ratio of drug level in rat brain to plasma. The note with it: brain and plasma.
Series [3] deals with 5-hydroxytryptamine receptor 6 (Rattus norvegicus) (UniProt P31388). The experiment in a line: Agonist activity at rat recombinant 5HT6 receptor assessed as increase in 5-HT-stimulated cAMP level at 3 uM by ELISA. It is filed as functional. In outline:
(§1)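 cAMP accumulation measured by ELISA in cells expressing recombinant rat 5-HT6 receptor. Compound tested alone, without 5-HT, at 1, 3 and 10 µM to look for stimulation. 5-HT used as the stimulating reference.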

Series [4] concerns Rattus norvegicus. Briefly: Reversal of natural forgetting activity in rat assessed as novel object recognition at 10 mg/kg, ip after 24 hrs. Format: functional, organism-based. On the set-up: dose 10 mg/kg.
Series [5] addresses 5-hydroxytryptamine receptor 6 (Rattus norvegicus) (UniProt P31388). The experiment in a line: Agonist activity at rat recombinant 5HT6 receptor assessed as increase in 5-HT-stimulated cAMP level at 1 uM by ELISA. It is filed as functional. The gist of the method:
as §1

Series [6] addresses T1, 5-hydroxytryptamine receptor 1A (Homo sapiens, UniProt P08908).
T1 sequence (P08908 whole entry): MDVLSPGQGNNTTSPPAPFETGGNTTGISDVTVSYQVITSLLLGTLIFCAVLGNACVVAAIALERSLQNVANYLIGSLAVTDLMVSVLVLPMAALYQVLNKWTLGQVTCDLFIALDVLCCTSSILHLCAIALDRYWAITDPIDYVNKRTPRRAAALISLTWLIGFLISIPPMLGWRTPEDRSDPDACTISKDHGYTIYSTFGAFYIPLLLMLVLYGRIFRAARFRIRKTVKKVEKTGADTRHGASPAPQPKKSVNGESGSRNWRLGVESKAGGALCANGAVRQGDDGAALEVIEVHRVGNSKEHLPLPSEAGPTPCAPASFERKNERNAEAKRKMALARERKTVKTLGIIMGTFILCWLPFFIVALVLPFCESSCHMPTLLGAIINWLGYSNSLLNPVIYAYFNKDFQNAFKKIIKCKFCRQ
Briefly: Binding affinity to 5HT1A receptor.

The test system of series [7] is Rattus norvegicus. The experiment in a line: Reversal of natural forgetting activity in rat assessed as familiar object recognition at 3 mg/kg, ip after 24 hrs. On the set-up: dose 3 mg/kg. It is filed as functional, organism-based.
Series [8] relates to Rattus norvegicus. The experiment in a line: Reversal of natural forgetting activity in rat assessed as familiar object recognition at 10 mg/kg, ip after 24 hrs. It is filed as functional, organism-based. Also on record: dose 10 mg/kg.
Series [9] is described as follows: Clearance in rat. It is filed as ADME, organism-based. The following applies: in vivo.
Series [10] is described as follows: Volume of distribution at steady state in rat. Format: ADME, organism-based. The following applies: in vivo, read-out: Vdss.
Series [11] deals with Rattus norvegicus. The experiment in a line: Reversal of natural forgetting activity in rat assessed as novel object recognition at 3 mg/kg, ip after 24 hrs. It is filed as functional, organism-based. Also on record: dose 3 mg/kg.
Series [12] concerns the target 5-hydroxytryptamine receptor 6 (Rattus norvegicus) (UniProt P31388). The experiment in a line: Agonist activity at rat recombinant 5HT6 receptor assessed as increase in 5-HT-stimulated cAMP level at 10 uM by ELISA. It is filed as functional. The gist of the method: as §1
Series [13] addresses 5-hydroxytryptamine receptor 2A (Homo sapiens, UniProt P28223). The experiment in a line: Binding affinity to 5HT2A receptor.
The nature of series [14]: Bioavailability in rat. The note with it: in vivo. Format: ADME, organism-based.
Series [15] concerns the target T2, 5-hydroxytryptamine receptor 2C (Homo sapiens, UniProt P28335).
T2 sequence (P28335 whole entry): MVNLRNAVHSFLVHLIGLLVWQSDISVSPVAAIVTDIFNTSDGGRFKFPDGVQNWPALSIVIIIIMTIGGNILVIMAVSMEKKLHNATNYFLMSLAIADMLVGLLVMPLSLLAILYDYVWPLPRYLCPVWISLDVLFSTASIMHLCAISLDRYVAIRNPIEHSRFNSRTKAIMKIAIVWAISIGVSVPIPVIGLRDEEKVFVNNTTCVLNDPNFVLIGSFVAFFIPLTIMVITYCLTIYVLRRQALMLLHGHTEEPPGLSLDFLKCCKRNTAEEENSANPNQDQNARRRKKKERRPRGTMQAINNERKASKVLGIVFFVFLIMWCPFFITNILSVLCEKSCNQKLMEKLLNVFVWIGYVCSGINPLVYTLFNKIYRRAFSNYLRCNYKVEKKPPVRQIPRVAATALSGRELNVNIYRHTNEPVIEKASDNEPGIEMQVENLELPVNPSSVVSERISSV
Briefly: Binding affinity to 5HT2C receptor.

The target in series [16] is 5-hydroxytryptamine receptor 6 (Rattus norvegicus) (UniProt P31388). The experiment in a line: Antagonist activity at rat recombinant 5HT6 receptor assessed as inhibition of 5-HT-stimulated cAMP level by ELISA. It is filed as functional. In outline: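 Cells expressing recombinant rat 5-HT6 receptor were stimulated with 5-HT. Inhibition of the 5-HT-stimulated cAMP accumulation was read by ELISA and expressed as a Kb.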
5-hydroxytryptamine receptor 6 (Rattus norvegicus), sequence (P31388 whole entry): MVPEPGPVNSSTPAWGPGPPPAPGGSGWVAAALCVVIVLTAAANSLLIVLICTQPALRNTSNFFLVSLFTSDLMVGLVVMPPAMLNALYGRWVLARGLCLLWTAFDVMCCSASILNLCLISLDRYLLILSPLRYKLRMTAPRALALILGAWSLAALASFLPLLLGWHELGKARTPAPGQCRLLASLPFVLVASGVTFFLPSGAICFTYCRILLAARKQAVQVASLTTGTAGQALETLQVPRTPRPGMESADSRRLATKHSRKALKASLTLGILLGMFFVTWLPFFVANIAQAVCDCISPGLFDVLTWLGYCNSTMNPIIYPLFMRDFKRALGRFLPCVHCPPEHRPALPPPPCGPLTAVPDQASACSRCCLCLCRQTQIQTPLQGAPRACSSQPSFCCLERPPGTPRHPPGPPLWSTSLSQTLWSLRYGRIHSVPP

5-hydroxytryptamine receptor 2A, sequence (P28223 whole entry): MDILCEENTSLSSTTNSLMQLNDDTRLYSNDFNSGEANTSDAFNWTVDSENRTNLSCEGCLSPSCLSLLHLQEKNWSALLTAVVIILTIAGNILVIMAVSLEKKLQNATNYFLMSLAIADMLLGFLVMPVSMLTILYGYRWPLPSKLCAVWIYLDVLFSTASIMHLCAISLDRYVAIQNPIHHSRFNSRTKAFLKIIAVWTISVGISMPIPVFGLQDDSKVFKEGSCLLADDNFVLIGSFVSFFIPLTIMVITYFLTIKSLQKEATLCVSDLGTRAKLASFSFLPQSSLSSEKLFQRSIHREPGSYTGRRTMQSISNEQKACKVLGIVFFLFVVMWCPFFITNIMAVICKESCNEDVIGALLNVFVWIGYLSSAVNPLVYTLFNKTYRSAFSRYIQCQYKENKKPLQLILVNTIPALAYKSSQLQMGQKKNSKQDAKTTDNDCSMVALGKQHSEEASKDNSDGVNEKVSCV

With `Cc1c(O[C@@H](C)c2cccc(F)c2)cccc1C1CCNCC1`, the half-life in series [1] is 5.9 h. The Kp in [2] came out at 23. The result in series [3], in series [5] and in [12] was inactive. Moreover, the result in the series with Rattus norvegicus [4], in the series with Rattus norvegicus [7], in the series on Rattus norvegicus [8] and with Rattus norvegicus [11] was Active. The IC50 in series [6], in [13] and in series [15] was over 1 µM throughout. This compound showed a clearance in series [9] of 3.96 L/h/kg. Besides, the Vd in series [10] came to 12 L/kg. For the same compound, in series [14], the bioavailability amounted to 90%. Besides, the antagonist equilibrium constant (Kb) in series [16] is 0.153 µM.
